Measurements as given in ChEMBL document CHEMBL1687753, “Mitochondrial DNA depletion and respiratory chain activity in primary human subcutaneous adipocytes treated with nucleoside analogue reverse transcriptase inhibitors” (Antimicrob Agents Chemother, 2010).
Activity calls are given as the source filed them. No cut-off for these calls is given here.

Tests used:
Homo sapiens [1] = test: Inhibition of electron transport protein complex 2/3 in human subcutaneous preadipocytes at 0.1 uM after 30 to 60 days by photometric analysis; assay type: cell-based
In short: (§1)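 Pooled primary human abdominal subcutaneous preadipocytes induced to differentiate with drug (DMSO vehicle, ≤0.1%) added at day 0 and kept to day 30 or 60. Cells sonicated twice for 10 s; substrates added to lysates and conversion by complexes I+III, II+III, IV, V and citrate synthase read photometrically at 37°C. Three independent experiments.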

[2] = Toxicity in human subcutaneous preadipocytes assessed as decrease of cell viability measured every 5 days at 0.1 uM after 30 days using […]; assay type: cell-based; settings: 720 h
In short: (§2)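 Trypan blue exclusion counted by microscopy at each medium change every fifth day during 30 days of drug exposure in differentiating pooled preadipocytes. Final viability was calculated by excluding the cumulative percentage of dead cells. Five independent experiments.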

[3] = Toxicity in human subcutaneous preadipocytes assessed as cell death at 0.1 uM after 30 days using […]; assay type: cell-based; settings: 720 h; in short: as §2
[4] = Toxicity in human subcutaneous preadipocytes assessed as decrease of cell cultures at 0.1 uM after 30 days using oil red O fluorescence staining by conventional fluorescence microscopy; assay type: cell-based; settings: 720 h
In short: (§3)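 On day 30 of differentiation with drug present from day 0, cells were fixed in 10% formalin and stained with 0.21% oil red O. Staining was viewed by fluorescence and light microscopy. For quantification, dye was extracted with isopropanol and read at 495 nm, also adjusted for viable cell number. Five independent experiments.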

[5] = Toxicity in human subcutaneous preadipocytes assessed as decrease of mitochondrial DNA abundance at 0.1 uM after 30 days by RT-PCR analysis; assay type: cell-based; settings: 720 h
In short: (§4)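 mtDNA content of differentiated preadipocytes at day 30 or 60 of drug exposure was measured by real-time quantitative PCR with human-specific primers. Absolute copy numbers came from serial dilutions of plasmid standards. Three independent experiments.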

[6] = Toxicity in human subcutaneous preadipocytes assessed as acquisition of adipocyte shape at 0.1 uM after 30 days using oil red O fluorescence staining by conventional fluorescence microscopy; assay type: cell-based; settings: 720 h; in short: as §3
Homo sapiens [7] = test: Inhibition of electron transport protein complex 4 in human subcutaneous preadipocytes at 0.1 uM after 30 to 60 days by photometric analysis; assay type: cell-based; in short: as §1
[8] = Toxicity in human subcutaneous preadipocytes assessed as decrease of PPARgamma expression at 0.1 uM after 18 days by RT-PCR analysis; assay type: cell-based; settings: 432 h
In short: (§5)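 Differentiating preadipocytes were harvested at day 18. RNA from three plates was pooled and reverse transcribed, and qRT-PCR was run with 42 cycles of 94/55/72°C. Values were normalized to transferrin receptor or beta-actin by standard curve. Triplicates from three independent experiments.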

Homo sapiens [9] = test: Inhibition of electron transport protein complex 5 in human subcutaneous preadipocytes at 0.1 uM after 30 to 60 days by photometric analysis; assay type: cell-based; in short: as §1
Homo sapiens [10] = test: Inhibition of electron transport protein complex 1/3 in human subcutaneous preadipocytes at 0.1 uM after 30 to 60 days by photometric analysis; assay type: cell-based; in short: as §1
[11] = Toxicity in human subcutaneous preadipocytes assessed as effect on mitochondrial membrane potential at 0.1 uM after 30 days using JC-1 red/green fluorescence dye by flow cytometry analysis; assay type: cell-based; settings: 720 h
In short: (§6)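 Pooled primary human subcutaneous preadipocytes (passage ≤4) were differentiated with drug or DMSO vehicle from day 0 and cultured 30 days. Staining with the JC-1 kit was followed by flow cytometry, and the JC-1 red/green fluorescence intensity ratio was used as the membrane potential read-out. CCCP served as the depolarization control. Three independent experiments, means ± SEM.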

[12] = Toxicity in human subcutaneous preadipocytes assessed as effect on mitochondrial mass at 0.1 uM after 30 days using […] by flow cytometry analysis; assay type: cell-based; settings: 720 h
[13] = Toxicity in human subcutaneous preadipocytes assessed as decrease of insulin-sensitizing adipokine expression at 0.1 uM after 30 days by RT-PCR analysis; assay type: cell-based; settings: 720 h
In short: (§7)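 Adiponectin mRNA at day 30 was measured by qRT-PCR normalized to transferrin receptor or beta-actin, using pooled RNA and cDNA. Triplicates from three independent experiments.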

Homo sapiens [14] = test: Inhibition of citrate synthase in human subcutaneous preadipocytes at 0.1 uM after 30 to 60 days by photometric analysis; assay type: cell-based; in short: as §1
[15] = Toxicity in human subcutaneous preadipocytes assessed as decrease of C/EBPalpha expression at 0.1 uM after 18 days by RT-PCR analysis; assay type: cell-based; settings: 432 h; in short: as §5
[16] = Toxicity in human subcutaneous preadipocytes assessed as decrease of C/EBPalpha expression at 3 uM after 18 days by RT-PCR analysis; assay type: cell-based; settings: 432 h; in short: as §5
[17] = Toxicity in human subcutaneous preadipocytes assessed as decrease of PPARgamma expression at 3 uM after 18 days by RT-PCR analysis; assay type: cell-based; settings: 432 h; in short: as §5
[18] = Toxicity in human subcutaneous preadipocytes assessed as decrease of mitochondrial DNA copy number per cell at 0.1 uM after 60 days by RT-PCR analysis; assay type: cell-based; set-up: scale not given: the % may be the effect or the level left; settings: 1440 h; in short: as §4
[19] = Toxicity in fully differentiated human subcutaneous preadipocytes assessed as cell death at 0.1 uM after 30 days using […]; settings: 720 h; in short: as §2
[20] = Toxicity in human subcutaneous preadipocytes assessed as decrease of adiponectin expression at 0.1 uM after 30 days by ELISA; assay type: cell-based; settings: 720 h
In short: (§8)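 Adiponectin secreted into the medium over days 25 to 30 of drug exposure in differentiating preadipocytes was measured by sandwich ELISA of culture supernatant. Three independent experiments.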

[21] = Toxicity in human subcutaneous preadipocytes assessed as triacylglyceride droplets at 0.1 uM after 30 days using oil red O fluorescence staining by conventional fluorescence microscopy; assay type: cell-based; settings: 720 h
In short: (§9)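 Preadipocytes were differentiated with a hormone cocktail (IBMX for the first 7 days, dexamethasone, insulin, indomethacin; high-glucose DMEM for days 0–18), with drug or vehicle present from day 0 to day 30. Cells were fixed in 10% formalin, stained with 0.21% oil red O in 60% isopropanol, and imaged by fluorescence microscopy. Quantification was by isopropanol extraction at 495 nm, optionally adjusted for viable cells.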

[22] = Toxicity in human subcutaneous preadipocytes assessed as decrease of mitochondrial DNA abundance at 0.1 uM after 60 days by RT-PCR analysis; assay type: cell-based; settings: 1440 h; in short: as §4
[23] = Toxicity in human subcutaneous preadipocytes assessed as effect on mitochondrial mass at 6 uM after 30 days using […] by flow cytometry analysis; assay type: cell-based; settings: 720 h
Homo sapiens [24] = test: Inhibition of electron transport protein complex 2/3 in human subcutaneous preadipocytes at 6 uM after 30 to 60 days by photometric analysis; assay type: cell-based; in short: as §1
[25] = Toxicity in human subcutaneous preadipocytes assessed as decrease of cell cultures at 6 uM after 30 days using oil red O fluorescence staining by conventional fluorescence microscopy; assay type: cell-based; settings: 720 h; in short: as §3
[26] = Toxicity in human subcutaneous preadipocytes assessed as decrease of insulin-sensitizing adipokine expression at 6 uM after 30 days by RT-PCR analysis; assay type: cell-based; settings: 720 h; in short: as §7
[27] = Toxicity in human subcutaneous preadipocytes assessed as decrease of cell viability measured every 5 days at 6 uM after 30 days using […]; assay type: cell-based; settings: 720 h; in short: as §2
[28] = Toxicity in human subcutaneous preadipocytes assessed as cell death at 6 uM after 30 days using […]; assay type: cell-based; settings: 720 h; in short: as §2
[29] = Toxicity in human subcutaneous preadipocytes assessed as decrease of mitochondrial DNA abundance at 6 uM after 30 days by RT-PCR analysis; assay type: cell-based; settings: 720 h; in short: as §4
[30] = Toxicity in human subcutaneous preadipocytes assessed as decrease of PPARgamma expression at 6 uM after 18 days by RT-PCR analysis; assay type: cell-based; set-up: scale not given: the % may be the effect or the level left; settings: 432 h; in short: as §5
Homo sapiens [31] = test: Inhibition of electron transport protein complex 1/3 in human subcutaneous preadipocytes at 6 uM after 30 to 60 days by photometric analysis; assay type: cell-based; in short: as §1
[32] = Toxicity in human subcutaneous preadipocytes assessed as decrease of adiponectin expression at 6 uM after 30 days by ELISA; assay type: cell-based; settings: 720 h; in short: as §8
[33] = Toxicity in human subcutaneous preadipocytes assessed as effect on mitochondrial membrane potential at 6 uM after 30 days using JC-1 red/green fluorescence dye by flow cytometry analysis; assay type: cell-based; settings: 720 h; in short: as §6
[34] = Toxicity in human subcutaneous preadipocytes assessed as decrease of C/EBPalpha expression at 6 uM after 18 days by RT-PCR analysis; assay type: cell-based; set-up: scale not given: the % may be the effect or the level left; settings: 432 h; in short: as §5
Homo sapiens [35] = test: Inhibition of electron transport protein complex 4 in human subcutaneous preadipocytes at 6 uM after 30 to 60 days by photometric analysis; assay type: cell-based; in short: as §1
Homo sapiens [36] = test: Inhibition of citrate synthase in human subcutaneous preadipocytes at 6 uM after 30 to 60 days by photometric analysis; assay type: cell-based; in short: as §1
[37] = Toxicity in human subcutaneous preadipocytes assessed as triacylglyceride droplets at 6 uM after 30 days using oil red O fluorescence staining by conventional fluorescence microscopy; assay type: cell-based; settings: 720 h; in short: as §9
[38] = Toxicity in fully differentiated human subcutaneous preadipocytes assessed as cell death at 6 uM after 30 days using […]; settings: 720 h; in short: as §2
[39] = Toxicity in human subcutaneous preadipocytes assessed as acquisition of adipocyte shape at 6 uM after 30 days using oil red O fluorescence staining by conventional fluorescence microscopy; assay type: cell-based; settings: 720 h; in short: as §3
Homo sapiens [40] = test: Inhibition of electron transport protein complex 5 in human subcutaneous preadipocytes at 6 uM after 30 to 60 days by photometric analysis; assay type: cell-based; in short: as §1

SMILES: Nc1ccn([C@H]2CC[C@@H](CO)O2)c(=O)n1 [ZALCITABINE]
- inhibition (Homo sapiens [1]): inactive
- Activity [2]: Toxic
- Activity [3]: Toxic
- Activity [4]: Toxic
- Activity [5]: Toxic
- Activity [6]: Non-toxic
- inhibition (Homo sapiens [7]): inactive
- Activity [8]: Non-toxic
- inhibition (Homo sapiens [9]): inactive
- inhibition (Homo sapiens [10]): inactive
- Activity [11]: Non-toxic
- Activity [12]: Non-toxic
- Activity [13]: Non-toxic
- inhibition (Homo sapiens [14]): inactive
- Activity [15]: Non-toxic
- Activity [16]: Non-toxic
- Activity [17]: Non-toxic
- Activity [18]: 50%
- Activity [19]: Toxic
- Activity [20]: Non-toxic
- Activity [21]: Non-toxic
- Activity [22]: Toxic

SMILES: Cc1cn([C@H]2C[C@H](N=[N+]=[N-])[C@@H](CO)O2)c(=O)[nH]c1=O [ZIDOVUDINE]
- Activity [23]: Non-toxic
- inhibition (Homo sapiens [24]): inactive
- Activity [25]: Toxic
- Activity [26]: Non-toxic
- Activity [27]: Toxic
- Activity [28]: Toxic
- Activity [29]: Non-toxic
- Activity [30]: 40%
- inhibition (Homo sapiens [31]): inactive
- Activity [32]: Non-toxic
- Activity [33]: Non-toxic
- Activity [34]: 40%
- inhibition (Homo sapiens [35]): inactive
- inhibition (Homo sapiens [36]): inactive
- Activity [37]: Non-toxic
- Activity [38]: Toxic
- Activity [39]: Non-toxic
- inhibition (Homo sapiens [40]): inactive
